Experimental data pooled from the literature.
Protocols differ between the studies behind these lines.
Observed: cell growth or viability

SMILES | cell line | test | conditions | measurement | value
COc1cc2ncnc(Nc3ccc4c(c3)/C(=C/c3ccccc3)C(=O)N4C)c2cc1OC | A549 | MTT | – | IC50 | 14.4 µM
Cc1cc(NC(=O)C=Cc2ccccc2)cc(-c2ccnc(N3CCC(CO)CC3)c2)c1 | A549 | MTT | 5 µM | inhibition | 54.3%
C=CC(=O)NC1CCN(c2ncc3ncnc(Nc4ccc(Oc5ccc6c(c5)ncn6C)c(C)c4)c3n2)CC1 | A549 | – | – | EC50 | 6.34 µM
Cc1cccc(/C=C/C(=O)Nc2cc(-c3ccnc(N4CCC(O)CC4)c3)ccn2)c1 | A549 | MTT | 5 µM | inhibition | 74.5%
Cc1nc(Nc2ccc3c(c2)/C(=C/c2ccccc2C)C(=O)N3C)c2ccccc2n1 | A549 | MTT | – | IC50 | 21.6 µM
CCc1c(C)c2ccc(OCC(=O)NN=Cc3ccc([N+](=O)[O-])cc3)cc2oc1=O | PC-3 | MTT | 500 µg/mL | viability | 5.32%
O=C(/C=C/c1cccc(F)c1)Nc1cc(-c2ccnc(N3CCC(O)CC3)c2)ccn1 | A549 | MTT | 5 µM | inhibition | 62.4%
C=CCOc1ccc2c(C)c(CC)c(=O)oc2c1C | PC-3 | MTT | 500 µg/mL | viability | 7.08%
Cc1cccc(/C=C/C(=O)Nc2cccc(-c3ccnc(N4CCC(O)CC4)c3)c2)c1 | A549 | MTT | 5 µM | inhibition | 54.8%
CCc1c(C)c2ccc(OCc3nnc(S)n3N)c(C)c2oc1=O | PC-3 | MTT | 125 µg/mL | viability | 11.3%
COc1ccc(-c2cc(-c3ccc(OC)cc3)c3c(=O)[nH]c(=O)[nH]c3n2)cc1 | PC-3 | MTT | 48 h | IC50 | 12.3 µM
O=C(C=Cc1ccccc1)Nc1cc(-c2ccnc(N3CCC(O)CC3)c2)ccn1 | A549 | MTT | 5 µM | inhibition | 73.1%
CCNC(=S)NNC(=O)COc1ccc2c(C)c(CC)c(=O)oc2c1C | PC-3 | MTT | 31.25 µg/mL | viability | 99%
Cc1cc(NC(=O)C=Cc2ccccc2)cc(-c2ccnc(N3CCC(O)CC3)c2)c1 | A549 | MTT | 5 µM | inhibition | 37.6%
CC(C)C[C@@H]1NC(=O)[C@@H](N(C)C(=O)[C@H](CC2CCC2)NC(=O)[C@@H]2C[C@@H](F)CN2C(=O)C2(C(F)(F)F)CC(F)(F)C2)CCCCNC(=O)C2(CC2)NC(=O)[C@H](Cc2cc(Cl)ccc2Cl)N(C)C1=O | NCI-H1048 | MTT | 5 days | GI50 | 0.032 µM
CCc1c(C)c2ccc(OCC(=O)NNC(=S)Nc3ccccc3)c(C)c2oc1=O | PC-3 | MTT | 125 µg/mL | viability | 4.76%
O=C(/C=C/c1ccc(F)cc1)Nc1cc(-c2ccnc(N3CCC(O)CC3)c2)ccn1 | A549 | MTT | 5 µM | inhibition | 62.2%
CC(=NNC(=O)COc1ccc2c(C)c(Cc3ccccc3)c(=O)oc2c1C)c1ccc(Br)cc1 | PC-3 | MTT | 31.25 µg/mL | viability | 14%
COc1cc2ncnc(Nc3ccc4c(c3)/C(=C/c3ccccc3)C(=O)N4)c2cc1OC | A549 | MTT | – | IC50 | 17.1 µM
COc1ccc(-c2cc(-c3ccc(OC)cc3)c3c(=O)n(C)c(=O)n(C)c3n2)cc1 | PC-3 | MTT | 48 h | IC50 | 26.2 µM
COc1cccc2c1C(=O)c1c(O)c3c(c(O)c1C2=O)C[C@@](O)(C(=O)CO)C[C@@H]3O[C@H]1C[C@H](N)[C@H](O)[C@H](C)O1 | A549 | MTT | 50 µg/mL, 48 h, serum-free | viability | 20.2%
O=C(O)c1ccc2c(c1)nc(Nc1cccc(Cl)c1)c1ccncc12 | NCI-H522 | resazurin | 48 h | IC50 | 9.3 µM
Cc1cccc(/C=C/C(=O)Nc2cc(-c3ccnc(N4CCOCC4)c3)ccn2)c1 | A549 | MTT | 5 µM | inhibition | 74.9%
Cc1c(Cc2ccccc2)c(=O)oc2c(C)c(OCC(=O)NN=Cc3ccccc3)ccc12 | PC-3 | MTT | 31.25 µg/mL | viability | 42.1%
Cc1ccc(-c2cc(-c3ccc(Cl)cc3)c3c(=O)n(C)c(=O)n(C)c3n2)cc1 | PC-3 | MTT | 48 h | IC50 | 11.7 µM
Cc1c(Cc2ccccc2)c(=O)oc2c(C)c(OCC(=O)NN=Cc3ccco3)ccc12 | PC-3 | MTT | 500 µg/mL | viability | 8.21%
Cc1nc(NC(=O)N2CCC[C@H]2C(N)=O)sc1-c1ccnc(C(C)(C)C(F)(F)F)c1 | A549 | MTT | – | IC50 | 11.1 µM
